Consider 8 compounds from ChEMBL document CHEMBL4261491, “Synthesis and synergistic antifungal effects of monoketone derivatives of curcumin against fluconazole-resistant Candida spp” (Medchemcomm, 2017).

In series [1] the test system is Candida tropicalis. Kind of series: Antifungal activity against fluconazole-resistant Candida tropicalis clinical isolate 087 assessed as fungal growth inhibition at 0.5 ug/ml after 48 hrs. Format: functional, organism-based. The essentials:
(§1)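 C. tropicalis 087 was grown in RPMI 1640 at 30 °C for 48 h with fluconazole (0.25, 0.5, 1 μg ml–1) or compound (64, 128 μg ml–1), alone or combined. OD630 was read every 8 h to build growth curves. Three independent experiments, means ± SD.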

In series [2] the test system is Pichia kudriavzevii. Kind of series: Antifungal activity against fluconazole-resistant Candida krusei clinical isolate 2159 by broth microdilution method. In kind it is functional. The essentials: (§2)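 Broth microdilution per CLSI/NCCLS M27-A2 against FLC-resistant clinical isolates. MIC80 read for each compound alone and with fluconazole at 8.0 μg ml–1. C. albicans ATCC 90028 served as quality control. Curcumin was the positive control.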
A general note: In broth dilution the organism is exposed to a series of concentrations in liquid medium.

Series [3] deals with Candida albicans. Briefly: Antifungal activity against fluconazole-resistant Candida albicans clinical isolate 103 by broth microdilution method. In kind it is functional. The essentials:
as §2

The test system of series [4] is Candida tropicalis. Kind of series: Antifungal activity against fluconazole-resistant Candida tropicalis clinical isolate 087 by broth microdilution method. Format: functional. The essentials: as §2
For series [5], the system named is Candida tropicalis. Briefly: Antifungal activity against fluconazole-resistant Candida tropicalis clinical isolate 087 assessed as fungus with permeabilized membrane at 2 ug/ml after 12 hrs by propidium iodide staining-based flow cytometry (reference value: 7.22%). Format: functional. For orientation: Flow cytometry measures light scatter and fluorescence of single cells or particles in a stream.

Series [6] has as its system Candida tropicalis. Kind of series: Antifungal activity against fluconazole-resistant Candida tropicalis clinical isolate 087 at 1 ug/ml after 16 hrs by turbidity method. In kind it is functional, organism-based. The essentials: (§3)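 C. tropicalis 087 at 10^4 CFU ml–1 in RPMI 1640 in glass tubes. Compound (0–128 μg ml–1) and fluconazole (0–2 μg ml–1) were added alone or in combination. Tubes were shaken at 200 rpm at 30 °C for 16 h, and turbidity was inspected visually and photographed.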

In series [7] the test system is Candida tropicalis. Briefly: Fungicidal activity against fluconazole-resistant Candida tropicalis clinical isolate 087 at 128 ug/ml after 48 hrs. Format: functional, organism-based. The essentials:
as §1

Series [8] in a line: Cytotoxicity against HUVEC assessed as cell viability at 32 ug/ml after 24 hrs by MTT assay relative to control. Format: cell-based. Conditions: human, HUVEC cells; read-out: Activity. The essentials: (§4)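 HUVECs grown in DMEM with 10% FCS and 100 μg ml–1 streptomycin, 5% CO2, 37 °C. Cells exposed to compounds at 16 and 32 μg ml–1 for 24 h, then incubated with MTT solution (5 mg ml–1) for 3 h. Optical density read at 570 nm. Viability expressed as percentage relative to drug-free control.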
A general note: Tetrazolium dyes change colour on reduction, which living cells bring about.

The test system of series [9] is Candida tropicalis. Kind of series: Antifungal activity against fluconazole-resistant Candida tropicalis clinical isolate 087 assessed as fungus with permeabilized membrane at 32 ug/ml after 12 hrs by propidium iodide staining-based flow cytometry (reference value: 7.22%). In kind it is functional.
In series [10] the test system is Candida albicans. Briefly: Antifungal activity against fluconazole-resistant Candida albicans clinical isolate 103 in presence of 8 ug/ml fluconazole by broth microdilution method. Format: functional. Particulars: for MIC80: Candida albicans, isolate 103. The essentials: as §2
Series [11] relates to Candida tropicalis. Briefly: Antifungal activity against fluconazole-resistant Candida tropicalis clinical isolate 087 assessed as apoptosis at 128 ug/ml after 48 hrs. Format: functional, organism-based.
The nature of series [12]: Cytotoxicity against HUVEC assessed as cell viability at 16 ug/ml after 24 hrs by MTT assay relative to control. In kind it is cell-based. Particulars: human, HUVEC cells; read-out: Activity. The essentials: as §4
Series [13] has as its system Candida tropicalis. Briefly: Antifungal activity against fluconazole-resistant Candida tropicalis clinical isolate 087 at 64 ug/ml after 16 hrs by turbidity method. In kind it is functional, organism-based. The essentials: as §3
The test system of series [14] is Pichia kudriavzevii. Kind of series: Antifungal activity against fluconazole-resistant Candida krusei clinical isolate 2159 in presence of 8 ug/ml fluconazole by broth microdilution method. Format: functional. Conditions: for MIC80: Pichia kudriavzevii, isolate 2159. The essentials: as §2
In series [15] the test system is Candida tropicalis. Kind of series: Synergistic antifungal activity against fluconazole-resistant Candida tropicalis clinical isolate 087 assessed as fungus with permeabilized membrane at 32 ug/ml after 12 hrs in presence of 2 ug/ml fluconazole by propidium iodide staining-based flow cytometry (reference value: 7.22%). Format: functional.
The test system of series [16] is Candida tropicalis. Briefly: Synergistic fungicidal activity against fluconazole-resistant Candida tropicalis clinical isolate 087 at 64 to 128 ug/ml after 48 hrs in presence of 1 ug/ml fluconazole. In kind it is functional, organism-based. The essentials: as §1
The test system of series [17] is Candida tropicalis. Kind of series: Synergistic antifungal activity against fluconazole-resistant Candida tropicalis clinical isolate 087 at 4 ug/ml after 16 hrs in presence of fluconazole by turbidity method. In kind it is functional, organism-based. The essentials: as §3
Series [18] has as its system Candida tropicalis. Kind of series: Antifungal activity against fluconazole-resistant Candida tropicalis clinical isolate 087 assessed as fungal growth inhibition at 64 ug/ml after 48 hrs. Format: functional, organism-based. The essentials:
as §1

Series [19] has as its system Candida tropicalis. Briefly: Antifungal activity against fluconazole-resistant Candida tropicalis clinical isolate 087 in presence of 8 ug/ml fluconazole by broth microdilution method. Format: functional. Particulars: for MIC80: Candida tropicalis, isolate 087. The essentials:
as §2

As usually defined, the MIC80 is the lowest concentration that inhibits either 80% of growth or 80% of the strains tested, depending on the study.

The structures appear in SMILES notation. ≈ marks a conversion by molar mass, not a printed value. Calls of active or inactive are those of the source. No cut-off for these calls is given here. Bounds are passed on as bounds.

For the compound `OC(Cn1cncn1)(Cn1cncn1)c1ccc(F)cc1F` [FLUCONAZOLE], the “growth inhibition (GI)” value in the series with Candida tropicalis [1] is “Active”. The MIC80 with Pichia kudriavzevii [2], against Candida albicans [3] and against Candida tropicalis [4] was 128 µg/mL (≈ 418 µM) in each case. Also, the Activity with Candida tropicalis [5] is 37.27%. The outcome in the series on Candida tropicalis [6] was inactive.
Regarding `O=C(/C=C/c1ccc(O)c(O)c1)/C=C/c1ccc(O)c(O)c1`, the outcome with Candida tropicalis [7], with Candida tropicalis [11], in the series on Candida tropicalis [13], in the series on Candida tropicalis [16] and with Candida tropicalis [17] was Active. For the same compound, the viability at 24 h, 32 ug/ml in series [8] turned out to be 75%. In addition, the MIC80 stood at 64 µg/mL (≈ 215 µM) against Pichia kudriavzevii [2]; 4 µg/mL in the series on Candida albicans [10]; 64 µg/mL (≈ 215 µM) against Candida albicans [3]; 64 µg/mL (≈ 215 µM) with Candida tropicalis [4]; 8 µg/mL in the series on Pichia kudriavzevii [14]; 4 µg/mL with Candida tropicalis [19]. The Activity with Candida tropicalis [9] came to 20.92%; in the series with Candida tropicalis [15] it was 72.79%. Also, the entries for the “fractional inhibitory concentration index (FICI)” value in the series on Candida albicans [10], with Pichia kudriavzevii [14] and in the series on Candida tropicalis [19] were 0.125, 0.188 and 0.125, respectively. In series [12], the viability at 24 h, 16 ug/ml is 91%. Also, the “growth inhibition (GI)” value with Candida tropicalis [18] is “Active”.
Take `O=C1/C(=C/c2ccc(O)cc2)CC/C1=C\c1ccc(O)cc1`: the viability at 24 h, 32 ug/ml in series [8] worked out at 60%. In addition, the MIC80 against Pichia kudriavzevii [2] was over 64 µg/mL; with Candida albicans [10] it was over 64 µg/mL; in the series on Candida albicans [3] it was over 64 µg/mL; against Candida tropicalis [4] it was over 64 µg/mL; in the series with Pichia kudriavzevii [14], over 64 µg/mL; in the series with Candida tropicalis [19], 8 µg/mL. The “fractional inhibitory concentration index (FICI)” value in the series on Candida albicans [10] is on record as over 1.06; in the series on Pichia kudriavzevii [14], over 1.06; with Candida tropicalis [19], 0.188. Further, in series [12], the viability at 24 h, 16 ug/ml is 69%.
For `O=C(/C=C/c1cccs1)/C=C/c1cccs1`, the viability at 24 h, 32 ug/ml in series [8] came out at 49%. Further, the MIC80 in the series on Pichia kudriavzevii [2] was over 64 µg/mL; in the series on Candida albicans [10], 8 µg/mL; against Candida albicans [3], over 64 µg/mL; against Candida tropicalis [4] it was over 64 µg/mL; in the series with Pichia kudriavzevii [14] it was over 64 µg/mL; in the series on Candida tropicalis [19] it was over 64 µg/mL. The entries for the “fractional inhibitory concentration index (FICI)” value in the series with Candida albicans [10], with Pichia kudriavzevii [14] and with Candida tropicalis [19] were 0.188, over 1.06 and over 1.06, respectively. Further, the viability at 24 h, 16 ug/ml in series [12] is 84%.
Consider `O=C(/C=C/c1ccc(O)cc1)/C=C/c1ccc(O)cc1`, for which, in series [8], the viability at 24 h, 32 ug/ml worked out at 75%. The MIC80 in the series with Pichia kudriavzevii [2] was over 64 µg/mL; with Candida albicans [10] it was over 64 µg/mL; in the series with Candida albicans [3] it was over 64 µg/mL; against Candida tropicalis [4], over 64 µg/mL; in the series on Pichia kudriavzevii [14], over 64 µg/mL; in the series with Candida tropicalis [19], 8 µg/mL. The “fractional inhibitory concentration index (FICI)” value was over 1.06 in the series with Candida albicans [10], over 1.06 in the series on Pichia kudriavzevii [14] and 0.188 in the series on Candida tropicalis [19]. Also, the viability at 24 h, 16 ug/ml in series [12] came out at 87%.
On to `O=C(/C=C/c1ccc(F)cc1)/C=C/c1ccc(F)cc1`, for which the viability at 24 h, 32 ug/ml in series [8] turned out to be 43%. Besides, the MIC80 with Pichia kudriavzevii [2] is over 64 µg/mL; in the series with Candida albicans [10], over 64 µg/mL; in the series on Candida albicans [3], over 64 µg/mL; against Candida tropicalis [4], over 64 µg/mL; in the series with Pichia kudriavzevii [14], over 64 µg/mL; in the series on Candida tropicalis [19], 8 µg/mL. For the same compound, the “fractional inhibitory concentration index (FICI)” value was over 1.06 in the series with Candida albicans [10], over 1.06 in the series on Pichia kudriavzevii [14] and 0.188 in the series with Candida tropicalis [19]. Besides, the viability at 24 h, 16 ug/ml in series [12] came to 64%.
With `O=C1/C(=C/c2ccco2)CC/C1=C\c1ccco1`, the viability at 24 h, 32 ug/ml in series [8] was determined as 69%. Besides, the MIC80 in the series on Pichia kudriavzevii [2] was over 64 µg/mL; in the series with Candida albicans [10], over 64 µg/mL; in the series with Candida albicans [3], over 64 µg/mL; in the series with Candida tropicalis [4], over 64 µg/mL; with Pichia kudriavzevii [14], over 64 µg/mL; in the series on Candida tropicalis [19] it was 8 µg/mL. Moreover, the “fractional inhibitory concentration index (FICI)” value in the series on Candida albicans [10] is given as over 1.06; with Pichia kudriavzevii [14] it was over 1.06; in the series with Candida tropicalis [19], 0.188. For the same compound, in series [12], the viability at 24 h, 16 ug/ml was determined as 86%.
Turning to `O=C1/C(=C/c2ccc(CO)o2)CC/C1=C\c1ccc(CO)o1`, the viability at 24 h, 32 ug/ml in [8] stood at 57%. For the same compound, the MIC80 against Pichia kudriavzevii [2] was over 64 µg/mL; with Candida albicans [10], over 64 µg/mL; against Candida albicans [3] it was over 64 µg/mL; against Candida tropicalis [4], over 64 µg/mL; in the series with Pichia kudriavzevii [14], over 64 µg/mL; in the series on Candida tropicalis [19], 4 µg/mL. The “fractional inhibitory concentration index (FICI)” value is over 1.06 in the series with Candida albicans [10], over 1.06 in the series with Pichia kudriavzevii [14] and 0.125 in the series with Candida tropicalis [19]. Also, in series [12], the viability at 24 h, 16 ug/ml is 68%.
